The values below come from ChEMBL document CHEMBL1152901, “The synthesis and biological evaluation of para-substituted phenolic N-alkyl carbamates as endocannabinoid hydrolyzing enzyme inhibitors” (Eur J Med Chem, 2009).

Active and inactive are the calls of the source. The rule behind the calls is not given here.

The target of experiment [1] is T1, Monoglyceride lipase (Rattus norvegicus) (UniProt Q8R431).
T1 sequence (whole entry): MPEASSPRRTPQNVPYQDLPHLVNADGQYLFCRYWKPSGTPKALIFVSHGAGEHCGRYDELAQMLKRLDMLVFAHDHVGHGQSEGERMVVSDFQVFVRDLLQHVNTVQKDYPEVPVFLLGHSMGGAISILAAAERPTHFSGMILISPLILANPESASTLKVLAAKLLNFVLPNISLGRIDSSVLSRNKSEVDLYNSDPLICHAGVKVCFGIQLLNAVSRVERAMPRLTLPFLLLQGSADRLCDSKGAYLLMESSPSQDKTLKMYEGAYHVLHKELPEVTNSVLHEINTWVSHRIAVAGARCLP
In words: Inhibition of MGL in Wistar rat cerebral membrane at 1 mM by HPLC. The format is cell membranes. In outline:
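Rat cerebellar membranes were prepared by sucrose homogenisation, differential centrifugation and washing. […] Reactions were stopped with acidified acetonitrile (pH 3.0). 2-AG, 1(3)-AG and arachidonic acid were quantified by reversed-phase HPLC (UV 211 nm peak areas). Remaining activity is reported.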

The target of experiment [2] is T2, Monoglyceride lipase (Homo sapiens) (UniProt Q99685).
T2 sequence (whole entry): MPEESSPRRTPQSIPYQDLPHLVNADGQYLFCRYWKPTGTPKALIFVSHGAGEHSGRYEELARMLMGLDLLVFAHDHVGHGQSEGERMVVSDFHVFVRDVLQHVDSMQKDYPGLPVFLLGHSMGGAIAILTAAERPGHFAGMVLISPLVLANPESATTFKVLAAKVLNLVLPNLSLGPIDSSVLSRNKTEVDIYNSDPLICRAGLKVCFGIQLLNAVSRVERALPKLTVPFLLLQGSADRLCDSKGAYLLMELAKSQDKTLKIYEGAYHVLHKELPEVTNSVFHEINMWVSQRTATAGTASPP
Briefly: Irreversible inhibition of human MGL at 0.3 uM by liquid scintillation counting. In short, it runs like this:
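Reversibility was tested on human recombinant MGL. The enzyme was preincubated with inhibitor at 50-fold the activity-assay enzyme level, then diluted […] into Tris-HCl pH 7.4/EDTA buffer with 50 μM 2-OG including [³H]2-OG. Samples taken at 0–60 min were stopped with cold ethyl acetate, and aqueous [³H]glycerol was counted by liquid scintillation. Activity was compared with DMSO vehicle over three independent experiments in duplicate.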

In experiment [3] the target is T1, Monoglyceride lipase (Rattus norvegicus). Briefly: Inhibition of MGL in Wistar rat cerebral membrane at 100 uM by HPLC. The format is cell membranes. In short, it runs like this:
(§1)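 Incubation is 90 min at 25 °C with 5 µg protein, 50 µM 2-AG, 100 mM NaCl and 5 mM MgCl2. The reaction is stopped with acidified acetonitrile (pH 3.0). 2-AG, 1(3)-AG and arachidonic acid are quantified by reversed-phase HPLC with UV at 211 nm. IC50 comes from a variable-slope fit, three experiments in duplicate; percentages are the mean of two in duplicate.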

Experiment [4] addresses T3, Fatty-acid amide hydrolase 1 (Rattus norvegicus, UniProt P97612).
T3 sequence (P97612 whole entry): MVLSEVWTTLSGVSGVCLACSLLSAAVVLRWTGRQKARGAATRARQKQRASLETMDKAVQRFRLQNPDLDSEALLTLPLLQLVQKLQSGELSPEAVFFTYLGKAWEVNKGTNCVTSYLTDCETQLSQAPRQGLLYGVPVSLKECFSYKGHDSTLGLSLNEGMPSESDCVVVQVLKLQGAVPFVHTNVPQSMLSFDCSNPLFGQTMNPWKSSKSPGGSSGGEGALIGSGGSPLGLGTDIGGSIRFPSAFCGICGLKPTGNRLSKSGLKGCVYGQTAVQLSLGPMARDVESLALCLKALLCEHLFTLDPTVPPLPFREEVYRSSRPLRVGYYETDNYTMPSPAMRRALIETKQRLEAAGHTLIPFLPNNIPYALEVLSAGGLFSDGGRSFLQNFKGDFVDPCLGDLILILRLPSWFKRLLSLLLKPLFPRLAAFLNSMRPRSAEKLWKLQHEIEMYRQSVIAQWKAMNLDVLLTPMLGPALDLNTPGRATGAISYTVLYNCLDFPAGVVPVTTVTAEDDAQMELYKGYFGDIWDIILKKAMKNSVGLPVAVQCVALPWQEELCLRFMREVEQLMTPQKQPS
Briefly: Inhibition of FAAH in Wistar rat cerebral membrane by liquid scintillation counting. The format is cell membranes. In short, it runs like this:
(§2)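 Rat brain homogenate (10,000g supernatant from male Wistar forebrain, 8 weeks old), 18 µg protein, preincubated with inhibitor in DMSO (≤5% v/v) for 10 min at 37 °C in 0.1 M potassium phosphate pH 7.4 with 0.5% fatty-acid-free BSA. Then 2 µM AEA carrying [ethanolamine-1-3H]AEA is added for 10 min at 37 °C. The reaction is stopped with ethyl acetate and aqueous [3H]ethanolamine is counted. IC50 comes from a variable-slope sigmoidal fit, three experiments in duplicate; single-point values are the mean of two experiments in duplicate.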

Experiment [5] has as its target T1, Monoglyceride lipase (Rattus norvegicus). Briefly: Inhibition of MGL in Wistar rat cerebral membrane assessed as residual activity at 1 mM by HPLC; values are per cent of control.
The target in experiment [6] is Monoglyceride lipase (Homo sapiens) (UniProt Q99685). In words: Inhibition of MGL in human recombinant MGL.
Experiment [7] concerns the target Monoglyceride lipase (Rattus norvegicus) (UniProt Q8R431). In words: Inhibition of MGL 2-AG hydrolysis in rat cerebellar membranes by liquid scintillation counting.
A further experiment concerns the target T4, Monoglyceride lipase (Rattus norvegicus, UniProt Q8R431).
T4 sequence (Q8R431 whole entry): T1 sequence (whole entry)
In words: Inhibition of MGL in Wistar rat cerebral membrane by HPLC. The format is cell membranes. In short, it runs like this:
as §1

Experiment [8] has as its target T5, Fatty-acid amide hydrolase 1 (Rattus norvegicus) (UniProt P97612).
T5 sequence (whole entry): T3 sequence (P97612 whole entry)
In words: Irreversible inhibition of FAAH in Wistar rat brain homogenate at 246 nM by liquid scintillation counting. The format is tissue-based.

Experiment [9] has as its target T3, Fatty-acid amide hydrolase 1. In words: Inhibition of FAAH-mediated hydrolysis of [3H]anandamide in rat RBL2H3 cells. The format is cell-based, RBL-2H3. In outline: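 RBL2H3 cells are preincubated 10 min at 37 °C with compound with or without URB597. [ethanolamine-1-3H]AEA is then added at 100 nM and incubated a further 20 min at 37 °C, and hydrolysis is measured. Data are means, n = 5, analysed by repeated-measures one-way ANOVA with Dunnett's test.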

Experiment [10] has as its target T5, Fatty-acid amide hydrolase 1 (Rattus norvegicus). Briefly: Inhibition of FAAH-mediated uptake of [3H]anandamide in rat RBL2H3 cells. The format is cell-based. Particulars: RBL-2H3. In outline: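 RBL2H3 cells are preincubated 10 min at 37 °C with compound with or without URB597. [arachidonoyl-3H]AEA is then added at 100 nM and incubated a further 10 min at 37 °C. Wells without cells serve as a comparison. Data are means, n = 4, analysed by repeated-measures one-way ANOVA with Dunnett's test.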

For experiment [11], the target named is T3, Fatty-acid amide hydrolase 1. In words: Inhibition of FAAH-mediated anandamide hydrolysis in rat brain membrane. The format is cell membranes.
The target of experiment [12] is T1, Monoglyceride lipase (Rattus norvegicus). Briefly: Inhibition of MGL in Wistar rat cerebral membrane at 30 uM by HPLC. The format is cell membranes. In short, it runs like this: as §1
The target is the same in experiment [13]. The conditions noted are these: Wistar, 100 uM.
For experiment [14], the target named is T5, Fatty-acid amide hydrolase 1 (Rattus norvegicus). Briefly: Inhibition of FAAH in Wistar rat cerebral membrane at 0.1 uM by liquid scintillation counting. The format is cell membranes. In short, it runs like this:
as §2

`NC(=O)c1cccc(-c2cccc(OC(=O)NC3CCCCC3)c2)c1`: the inhibition in experiment [1] turned out to be 30%. Besides, the result in [2] was Active.
For the molecule `CCCCNC(=O)Oc1ccc(-c2csnn2)cc1`, the inhibition in [3] is 46%. Moreover, 0.16 µM corresponded to half-maximal inhibition in [4] (IC50). In [5], the residual activity was 22%.
As for `CC(C)(C)NC(=O)Oc1ccc(C2=NCCS2)cc1`, in [3], the inhibition result is “inactive”. Half-maximal inhibition in experiment [4] (IC50) required 7 µM.
As to `CCCCCCCCCCCCNC(=O)Oc1ccccc1-c1csnn1`, the 50% inhibitory concentration (IC50) stood at 0.05 µM in experiment [4] and 18 µM in experiment [6].
On to `CCCCC/C=C\C/C=C\C/C=C\C/C=C\CCCCN1C(=O)C=CC1=O`, for which, in experiment [7], the 50% inhibitory concentration (IC50) is 0.14 µM.
Regarding `CCCCCCCCCCCCNC(=O)Oc1ccc(-c2csnn2)cc1`, the IC50 was 1.9 µM against Monoglyceride lipase, 0.012 µM in experiment [4] and 0.082 µM in experiment [9]. The outcome in experiment [8] and in [10] was Active.
For the molecule `O=C(Nc1ccc(-c2ccccc2)cc1)OC1CCCCC1`, the figures for the IC50 in experiment [4] and in [11] were 108 µM and 17 µM, respectively.
In turn, `CCCCCCCCCCCCNC(=O)Oc1cccc(-c2csnn2)c1` returned a concentration for half-maximal inhibition (IC50) in experiment [4] of 0.00024 µM. Moreover, the inhibition in experiment [12] stood at 57%. Moreover, the residual activity in experiment [5] amounted to 13%.
Turning to `CCCCNC(=O)Oc1ccc(C2=NCCS2)cc1`, the figures for the IC50 (at Monoglyceride lipase; in experiment [4]) were 31 µM and 0.52 µM, respectively. For the same molecule, in [13], the residual activity came out at 54%.
Consider `O=C(NC1CCCCC1)Oc1ccc(-c2csnn2)cc1`, for which the inhibition in [3] stood at 28%. Inhibition in [4] was half-maximal at 0.021 µM (IC50).
`CCCCCCNC(=O)Nc1ccc(-c2csnn2)cc1`: in experiment [3], the inhibition entry is “inactive”. In experiment [14], this molecule displayed an inhibition of 9%.
Regarding `O=C(Nc1ccc([N+](=O)[O-])cc1)OC1CCCCC1`, the inhibition result in experiment [3] is “inactive”. In experiment [14], this molecule had an inhibition of 9%.

One may read the inhibition as the drop in the measured response relative to a control, in per cent. The IC50 is the concentration that gives 50% inhibition. A word on the residual activity: it is the signal under treatment as a percentage of the control signal.
